From ChEMBL document CHEMBL4049392, “New azole derivatives showing antimicrobial effects and their mechanism of antifungal activity by molecular modeling studies” (Eur J Med Chem, 2017)
≈ marks a conversion by molar mass, not a printed value.

Assays:
Escherichia coli = assay: Antibacterial activity against Escherichia coli ATCC 25922 after 18 to 24 hrs by broth microdilution method; type: functional
Outline: (§1)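 CLSI broth microdilution in Mueller Hinton broth, with inoculum from 24 h Mueller Hinton agar subcultures, final about 5 10^5 cfu/mL. Compounds were dissolved in DMSO and tested as twofold dilutions in wells. Plates were incubated at 35 °C for 18–24 h. MIC was read as the lowest concentration completely inhibiting visible growth. Ciprofloxacin was the reference.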

Nakaseomyces glabratus = assay: Anti-fungal activity against drug-resistant Candida glabrata after 48 hrs by broth microdilution method; type: functional
Outline: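 Clinical resistant C. glabrata isolate, stored frozen in glycerol and subcultured twice on Sabouraud dextrose agar. CLSI broth microdilution in RPMI 1640 (glutamine, no bicarbonate) buffered to pH 7.0 with MOPS. Inoculum from 24 h subcultures, final 0.5 to 2.5 x10^3 cfu/mL. DMSO-dissolved compounds in twofold dilutions, 35 C for 48 h. MIC is the lowest concentration giving complete visual growth inhibition; fluconazole reference read at about 80% inhibition.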

Pseudomonas aeruginosa = assay: Antibacterial activity against Pseudomonas aeruginosa ATCC 27853 after 18 to 24 hrs by broth microdilution method; type: functional; outline: as §1
Candida parapsilosis = assay: Anti-fungal activity against Candida parapsilosis ATCC 90018 after 48 hrs by broth microdilution method; type: functional; conditions: Lodderomyces parapsilosis, ATCC 90018, 48 h
Outline: (§2)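 CLSI broth microdilution in RPMI 1640 (with glutamine, without bicarbonate) buffered to pH 7.0 with MOPS. Inoculum was prepared from 24 h Sabouraud dextrose agar subcultures, final 0.5 to 2.5 10^3 cfu/mL. Twofold dilutions were made from DMSO stocks. Incubated 35 °C for 48 h. MIC was the lowest concentration with no visible growth; for the fluconazole reference, MIC was taken at about 80% growth inhibition versus control.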

Enterococcus faecalis = assay: Antibacterial activity against Enterococcus faecalis ATCC 29212 after 18 to 24 hrs by broth microdilution method; type: functional; outline: as §1
Staphylococcus aureus = assay: Antibacterial activity against Staphylococcus aureus ATCC 29213 after 18 to 24 hrs by broth microdilution method; type: functional; outline: as §1
Candida albicans [1] = assay: Anti-fungal activity against Candida albicans ATCC 90028 after 48 hrs by broth microdilution method; type: functional; conditions: ATCC 90028, 48 h; outline: as §2
Pichia kudriavzevii = assay: Anti-fungal activity against Candida krusei ATCC 6258 after 48 hrs by broth microdilution method; type: functional; conditions: ATCC 6258, 48 h; outline: as §2
[2] = Cytotoxicity against human U937 cells assessed as cell viability at 10 to 100 ug/ml after 48 hrs by MTT assay relative to control; type: cell-based, U-937; conditions: read-out: Activity
Outline: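 U937 human monocytic cells, 4 10^3 per well in RPMI-1640 with 10% FBS, L-glutamine, penicillin and streptomycin, at 37 °C and 5% CO2. Compounds in DMSO were added at five final concentrations for 48 h, in triplicate. MTT was added for 4 h, formazan was dissolved overnight in SDS/23% DMF, and OD was read at 570 nm. Results are % reduction in viable cells versus control.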

Candida albicans [3] = assay: Antibiofilm activity against Candida albicans SC5314 after 24 hrs by turbidity assay; type: functional
Outline: (§3)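 Biofilms were grown on Calgary device pegs from a 10^6 cfu/mL inoculum for 24 h at 37 °C. Pegs were rinsed in saline, then challenged with twofold dilutions for 24 h at 35 °C. Biofilm was recovered by 5 min sonication into RPMI 1640 with 2% glucose and incubated overnight. OD was read at 550 nm plus visual turbidity. MBEC was the lowest concentration preventing regrowth. MBIC was the minimum concentration preventing initial biofilm formation, judged by visual turbidity.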

Candida albicans [4] = assay: Antibiofilm activity against Candida albicans SC5314 after 24 hrs by spectrophotometric method; type: functional; outline: as §3

SMILES | MIC (Escherichia coli) [µg/mL] | MIC (Nakaseomyces glabratus) [µg/mL] | MIC (Pseudomonas aeruginosa) [µg/mL] | MIC (Candida parapsilosis) [µg/mL] | MIC (Enterococcus faecalis) [µg/mL] | MIC (Staphylococcus aureus) [µg/mL] | MIC (Candida albicans [1]) [µg/mL] | MIC (Pichia kudriavzevii) [µg/mL] | viability at 48 h [2] [%] | MBIC (Candida albicans [3]) [µg/mL] | MBEC (Candida albicans [4]) [µg/mL]
CCCCC(=O)OC(Cn1ccnc1)c1ccccc1.Cl (stereo unspecified) | 512 | 32 | 256 | 8 | 128 | 256 | 8 | 32 |  |  | 
Cl.O=C(OC(Cn1ccnc1)c1ccccc1)C1CCCCC1 (stereo unspecified) | 512 |  | 256 | 16 | 32 | 64 | 16 | 128 |  |  | 
CCC(=O)OC(Cn1ccnc1)c1ccc(Cl)cc1.Cl (stereo unspecified) | 512 | 32 | 256 | 4 | 256 | 256 | 4 | 32 | 70 to 80 |  | 
Cl.O=C(OC(Cn1ccnc1)c1ccccc1)c1ccccc1 (stereo unspecified) | 256 | > 32 | 256 | 32 | 64 | 64 | 32 | 64 |  |  | 
Cl.O=C(OC(Cn1ccnc1)c1ccc(Cl)cc1)c1ccccc1 (stereo unspecified) | 512 | 16 | 256 | 2 | 512 | 128 | 4 | 32 | 70 to 80 |  | 
Cl.O=C(/C=C/c1ccccc1)OC(Cn1ccnc1)c1ccc(Cl)cc1 (stereo unspecified) | 512 | 2 | 256 | 2 | 256 | 1020 | 4 | 16 | 70 to 80 |  | 
Cl.O=C(CCCc1ccccc1)OC(Cn1ccnc1)c1ccc(Cl)cc1 (stereo unspecified) | 512 | 8 | 512 | 2 | 128 | 128 | 2 | 8 | 70 to 80 |  | 
CC(C)CC(=O)OC(Cn1ccnc1)c1ccc(Cl)cc1.Cl (stereo unspecified) | 512 | 1 | 256 | 0.25 | 128 | 32 | 0.25 | 4 | 70 to 80 | 8 | 1024
CC(C)CC(=O)OC(Cn1ccnc1)c1ccccc1.Cl (stereo unspecified) | 512 | > 32 | 256 | 2 | 128 | 256 | 2 | 32 |  |  | 
C/C=C/C=C/C(=O)OC(Cn1ccnc1)c1ccc(Cl)cc1.Cl (stereo unspecified) | 512 | 4 | 256 | 1 | 128 | 16 | 0.5 | 8 | 70 to 80 | 8 | 1024
CC(=O)OC(Cn1ccnc1)c1ccc(Cl)cc1.Cl (stereo unspecified) | 512 |  | 256 | 8 | 256 | 256 | 64 | 32 |  |  | 
CCCC(CCC)C(=O)OC(Cn1ccnc1)c1ccccc1.Cl (stereo unspecified) | 512 | > 32 | 256 | 32 | 32 | 16 | 32 | 32 |  |  | 
Cl.O=C(OC(Cn1ccnc1)c1ccc(Cl)cc1)C1CCCCC1 (stereo unspecified) | 256 | 0.5 | 1020 | 1 | 512 | 256 | 1 | 8 | 70 to 80 | 8 | 512
Cl.O=C(CCCc1ccccc1)OC(Cn1ccnc1)c1ccccc1 (stereo unspecified) | 1020 | > 32 | 256 | 4 | 128 | 8 | 4 | 32 |  |  | 
O=C(O)c1cn(C2CC2)c2cc(N3CCNCC3)c(F)cc2c1=O [CIPROFLOXACIN] | 0.005 (≈ 0.0151 µM) |  | 1.5 (≈ 4.53 µM) |  | 1.5 (≈ 4.53 µM) | 0.5 (≈ 1.51 µM) |  |  |  |  | 
OC(Cn1cncn1)(Cn1cncn1)c1ccc(F)cc1F [FLUCONAZOLE] |  | 32 (≈ 104 µM) |  | 0.25 (≈ 0.816 µM) |  |  | 0.25 (≈ 0.816 µM) | 16 (≈ 52.2 µM) |  |  | 
